Laboratory results as given in ChEMBL document CHEMBL4330069, “Boosting the efficacy of anti-MRSA β-lactam antibiotics via an easily accessible, non-cytotoxic and orally bioavailable FtsZ inhibitor” (Eur J Med Chem, 2019).
In brackets after ≈: the same amount, converted by molar mass.

Columns and labels:
[1] = tested on: Staphylococcus aureus; experiment: Synergistic antibacterial activity against multidrug-resistant Staphylococcus aureus isolate 1749 in presence of cefuroxime by broth microdilution assay; type: functional
Procedure, shortened: (§1)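 Clinical MRSA isolate panel; compound and β-lactam tested alone and in combination by CLSI broth microdilution, compounds dissolved in DMSO, growth inhibition scored by eye, run in duplicate. FIC index = FIC(compound) + FIC(drug), each the MIC in combination divided by the MIC alone; an index ≤ 0.5 was called synergy.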

[2] = tested on: Staphylococcus aureus; experiment: Synergistic antibacterial activity against multidrug-resistant Staphylococcus aureus isolate 1717 assessed as fractional Inhibitory concentration index in presence of meropenem by broth microdilution assay; type: functional
Procedure, shortened: (§2)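 CLSI broth microdilution run on clinical MRSA isolates with each β-lactam alone, the test agent alone, and the two combined; agents dissolved in DMSO. Growth inhibition was read by eye. FIC index = FIC(compound) + FIC(β-lactam), where each FIC is the MIC in combination divided by the MIC alone. An index ≤0.5 was taken as synergy.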

[3] = tested on: Staphylococcus aureus; experiment: Synergistic antibacterial activity against multidrug-resistant Staphylococcus aureus isolate 2895 assessed as fractional Inhibitory concentration index in presence of meropenem by broth microdilution assay; type: functional
[4] = tested on: Staphylococcus aureus; experiment: Synergistic antibacterial activity against multidrug-resistant Staphylococcus aureus isolate 417 in presence of cefuroxime by broth microdilution assay; type: functional
[5] = tested on: Staphylococcus aureus; experiment: Synergistic antibacterial activity against multidrug-resistant Staphylococcus aureus isolate 757 in presence of cloxacillin by broth microdilution assay; type: functional
[6] = tested on: Staphylococcus aureus; experiment: Synergistic antibacterial activity against multidrug-resistant Staphylococcus aureus isolate 1344 assessed as fractional Inhibitory concentration index in presence of cloxacillin by broth microdilution assay; type: functional; procedure, shortened: as §2
[7] = tested on: Staphylococcus aureus; experiment: Synergistic antibacterial activity against multidrug-resistant Staphylococcus aureus isolate 2224 assessed as fractional Inhibitory concentration index in presence of cefuroxime by broth microdilution assay; type: functional; procedure, shortened: as §2
[8] = tested on: Staphylococcus aureus; experiment: Synergistic antibacterial activity against multidrug-resistant Staphylococcus aureus isolate 256 assessed as fractional Inhibitory concentration index in presence of cefuroxime by broth microdilution assay; type: functional
[9] = tested on: Staphylococcus aureus; experiment: Synergistic antibacterial activity against multidrug-resistant Staphylococcus aureus isolate 256 assessed as fractional Inhibitory concentration index in presence of cloxacillin by broth microdilution assay; type: functional
[10] = tested on: Staphylococcus aureus; experiment: Synergistic antibacterial activity against multidrug-resistant Staphylococcus aureus isolate 417 in presence of methicillin by broth microdilution assay; type: functional
[11] = tested on: Staphylococcus aureus; experiment: Synergistic antibacterial activity against multidrug-resistant Staphylococcus aureus isolate 358 in presence of amoxicillin by broth microdilution assay; type: functional
[12] = tested on: Staphylococcus aureus; experiment: Synergistic antibacterial activity against multidrug-resistant Staphylococcus aureus isolate 256 assessed as fractional Inhibitory concentration index in presence of amoxicillin by broth microdilution assay; type: functional
[13] = tested on: Staphylococcus aureus; experiment: Synergistic antibacterial activity against multidrug-resistant Staphylococcus aureus isolate 2895 assessed as fractional Inhibitory concentration index in presence of methicillin by broth microdilution assay; type: functional
[14] = tested on: Staphylococcus aureus; experiment: Synergistic antibacterial activity against multidrug-resistant Staphylococcus aureus isolate 757 in presence of meropenem by broth microdilution assay; type: functional
[15] = tested on: Staphylococcus aureus; experiment: Synergistic antibacterial activity against multidrug-resistant Staphylococcus aureus isolate 1344 in presence of amoxicillin by broth microdilution assay; type: functional; procedure, shortened: as §1
[16] = tested on: Staphylococcus aureus; experiment: Synergistic antibacterial activity against multidrug-resistant Staphylococcus aureus isolate 2901 assessed as fractional Inhibitory concentration index in presence of amoxicillin by broth microdilution assay; type: functional
[17] = tested on: Staphylococcus aureus; experiment: Synergistic antibacterial activity against multidrug-resistant Staphylococcus aureus isolate 1136 assessed as fractional Inhibitory concentration index in presence of cloxacillin by broth microdilution assay; type: functional; procedure, shortened: as §2
[18] = tested on: Staphylococcus aureus; experiment: Synergistic antibacterial activity against multidrug-resistant Staphylococcus aureus isolate 757 assessed as fractional Inhibitory concentration index in presence of meropenem by broth microdilution assay; type: functional
[19] = tested on: Staphylococcus aureus; experiment: Synergistic antibacterial activity against multidrug-resistant Staphylococcus aureus isolate 2919 assessed as fractional Inhibitory concentration index in presence of cefuroxime by broth microdilution assay; type: functional
[20] = tested on: Staphylococcus aureus; experiment: Synergistic antibacterial activity against multidrug-resistant Staphylococcus aureus isolate 256 in presence of meropenem by broth microdilution assay; type: functional
Procedure, shortened: (§3)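 CLSI broth microdilution on clinical MRSA isolates. MICs were measured for the β-lactam alone, the test agent alone and the two combined. Compounds were dissolved in DMSO, and growth inhibition was scored by eye. FIC index is the sum, over both agents, of MIC in combination divided by MIC alone. An FIC index ≤0.5 was taken as synergy.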

[21] = tested on: Staphylococcus aureus; experiment: Synergistic antibacterial activity against multidrug-resistant Staphylococcus aureus isolate 2973 in presence of methicillin by broth microdilution assay; type: functional; procedure, shortened: as §3
[22] = tested on: Staphylococcus aureus; experiment: Synergistic antibacterial activity against multidrug-resistant Staphylococcus aureus isolate 3411 in presence of methicillin by broth microdilution assay; type: functional
[23] = tested on: Staphylococcus aureus; experiment: Synergistic antibacterial activity against multidrug-resistant Staphylococcus aureus isolate 256 assessed as fractional Inhibitory concentration index in presence of methicillin by broth microdilution assay; type: functional
[24] = tested on: Staphylococcus aureus; experiment: Synergistic antibacterial activity against multidrug-resistant Staphylococcus aureus isolate 417 assessed as fractional Inhibitory concentration index in presence of amoxicillin by broth microdilution assay; type: functional
[25] = Tmax in Sprague-Dawley rat at 50 mg/kg, po by UPLC-MS/MS analysis; type: ADME, organism-based; conditions: in vivo
[26] = tested on: Staphylococcus aureus; experiment: Synergistic antibacterial activity against multidrug-resistant Staphylococcus aureus isolate 417 assessed as fractional Inhibitory concentration index in presence of cloxacillin by broth microdilution assay; type: functional
[27] = tested on: Staphylococcus aureus; experiment: Synergistic antibacterial activity against multidrug-resistant Staphylococcus aureus isolate 2490 in presence of cloxacillin by broth microdilution assay; type: functional; procedure, shortened: as §1
[28] = tested on: Staphylococcus aureus; experiment: Synergistic antibacterial activity against multidrug-resistant Staphylococcus aureus isolate 2490 in presence of methicillin by broth microdilution assay; type: functional; procedure, shortened: as §1
[29] = tested on: Staphylococcus aureus; experiment: Synergistic antibacterial activity against multidrug-resistant Staphylococcus aureus isolate 2895 in presence of amoxicillin by broth microdilution assay; type: functional; procedure, shortened: as §3
[30] = tested on: Staphylococcus aureus; experiment: Synergistic antibacterial activity against multidrug-resistant Staphylococcus aureus isolate 2901 assessed as fractional Inhibitory concentration index in presence of cefuroxime by broth microdilution assay; type: functional
[31] = tested on: Staphylococcus aureus; experiment: Synergistic antibacterial activity against multidrug-resistant Staphylococcus aureus isolate 2919 in presence of meropenem by broth microdilution assay; type: functional; procedure, shortened: as §3
[32] = tested on: Staphylococcus aureus; experiment: Antibacterial activity against multidrug-resistant Staphylococcus aureus isolate 417 by broth microdilution assay; type: functional
Procedure, shortened: (§4)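 Broth microdilution MIC per CLSI guidelines against clinical MRSA isolates, for β-lactams and test compound alone and in combination. Compounds were dissolved in DMSO. Growth was read by eye, in duplicate. FIC index = FIC(compound) + FIC(drug); synergy defined as FIC index ≤0.5.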

[33] = tested on: Staphylococcus aureus; experiment: Synergistic antibacterial activity against multidrug-resistant Staphylococcus aureus isolate 3589 in presence of amoxicillin by broth microdilution assay; type: functional
[34] = tested on: Staphylococcus aureus; experiment: Synergistic antibacterial activity against multidrug-resistant Staphylococcus aureus isolate 774 assessed as fractional Inhibitory concentration index in presence of meropenem by broth microdilution assay; type: functional
[35] = tested on: Staphylococcus aureus; experiment: Synergistic antibacterial activity against multidrug-resistant Staphylococcus aureus isolate 757 assessed as fractional Inhibitory concentration index in presence of cefuroxime by broth microdilution assay; type: functional
[36] = tested on: Staphylococcus aureus; experiment: Antibacterial activity against multidrug-resistant Staphylococcus aureus isolate 3580 by broth microdilution assay; type: functional; procedure, shortened: as §4
[37] = tested on: Staphylococcus aureus; experiment: Synergistic antibacterial activity against multidrug-resistant Staphylococcus aureus isolate 85 in presence of amoxicillin by broth microdilution assay; type: functional
[38] = tested on: Staphylococcus aureus; experiment: Synergistic antibacterial activity against multidrug-resistant Staphylococcus aureus isolate 2901 in presence of cloxacillin by broth microdilution assay; type: functional; procedure, shortened: as §3

CCCCCCCCCNc1ccc(F)c(C(N)=O)c1F
MIC [1]: 2 µg/mL | fractional inhibitory concentration index (FICI) [2]: 3 | fractional inhibitory concentration index (FICI) [3]: 2.1 | MIC [4]: 2 µg/mL | MIC [5]: 1 µg/mL | fractional inhibitory concentration index (FICI) [6]: 0.1 | fractional inhibitory concentration index (FICI) [7]: 0.3 | fractional inhibitory concentration index (FICI) [8]: 0 | fractional inhibitory concentration index (FICI) [9]: 0.1 | MIC [10]: 2 µg/mL | MIC [11]: 4 µg/mL | fractional inhibitory concentration index (FICI) [12]: 0.1 | fractional inhibitory concentration index (FICI) [13]: 0.3 | MIC [14]: 16 µg/mL | MIC [15]: 16 µg/mL | fractional inhibitory concentration index (FICI) [16]: 0.1 | fractional inhibitory concentration index (FICI) [17]: 0.4 | fractional inhibitory concentration index (FICI) [18]: 4.1 | fractional inhibitory concentration index (FICI) [19]: 0.3 | MIC [20]: 8 µg/mL | MIC [21]: 4 µg/mL | MIC [22]: 2 µg/mL | fractional inhibitory concentration index (FICI) [23]: 0 | fractional inhibitory concentration index (FICI) [24]: 0.3 | Tmax [25]: 2 h | fractional inhibitory concentration index (FICI) [26]: 0.1 | MIC [27]: 1 µg/mL | MIC [28]: 4 µg/mL | MIC [29]: 16 µg/mL | fractional inhibitory concentration index (FICI) [30]: 0.1 | MIC [31]: 4 µg/mL | MIC [32]: 32 µg/mL (≈ 107 µM) | MIC [33]: 8 µg/mL | fractional inhibitory concentration index (FICI) [34]: 0.1 | fractional inhibitory concentration index (FICI) [35]: 0.1 | MIC [36]: 32 µg/mL (≈ 107 µM) | MIC [37]: 8 µg/mL | MIC [38]: 0.5 µg/mL
